Test results reported in ChEMBL document CHEMBL5512684 (J Med Chem, 2024).
Peptide text beside a SMILES is read from it.

Experiments:
[1] = target: T1, Neuronal acetylcholine receptor subunit alpha-7 (Homo sapiens, UniProt P36544); assay: Antagonist activity at human alpha7 nAChR expressed in Xenopus laevis oocytes assessed as inhibition of Ach-induced response at -70 mV holding potential measured after 5 mins by two electrode voltage-clamp electrophysiology method; format: cell-based, Oocyte
Method in brief: (§1)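 TEVC at −70 mV after 1–4 days, perfusion ~3 mL/min, saline pH 7.4 with BSA. ACh 3 mM for α10, 100 μM for α7. α7 pulses 500 ms, α10 1 s, every 60 s. Peptide perfused up to 1 μM, static 5-min bath above.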

[2] = target: T1, Neuronal acetylcholine receptor subunit alpha-7; assay: (§2) Antagonist activity at human alpha7 nAChR expressed in Xenopus laevis oocytes assessed as inhibition of Ach-induced response assessed as residual activity at 10 uM at -70 mV holding potential preincubated for 5 mins followed by peptide washout and measured after 15 mins by two electrode voltage-clamp electrophysiology method (reference value: 0.5 +/- 0.2%); format: cell-based; conditions: Oocyte
Method in brief: (§3)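 Recovery of ACh-evoked responses was then followed during peptide washout for 15 min. Values are given as percent of control responses.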

[3] = target: Neuronal acetylcholine receptor; alpha9/alpha10 (Homo sapiens, UniProt Q9GZZ6+Q9UGM1); assay: Antagonist activity at human alpha9alpha10 nAChR expressed in Xenopus laevis oocytes assessed as inhibition of Ach-induced response at -70 mV holding potential measured after 5 mins by two electrode voltage-clamp electrophysiology method; format: cell-based, Oocyte
[4] = target: T2, Neuronal acetylcholine receptor; alpha9/alpha10 (Homo sapiens) (UniProt Q9UGM1+Q9GZZ6); assay: as §2, with “alpha9alpha10” for “alpha7”, “0.5%)” for “0.5 +/- 0.2%)”; format: cell-based; conditions: Oocyte, filed as antagonist; method in brief: as §3
[5] = target: T2, Neuronal acetylcholine receptor; alpha9/alpha10 (Homo sapiens); assay: Antagonist activity at human alpha9alpha10 nAChR expressed in Xenopus laevis oocytes assessed as inhibition of Ach-induced response by measuring residual activity at 10 uM at -70 mV holding potential measured after 5 mins by two electrode voltage-clamp electrophysiology method relative to control; format: cell-based; conditions: Oocyte
Method in brief: (§4)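 Single-point test at 10 μM peptide, applied for 5 min in a static bath to oocytes under TEVC at −70 mV. ACh 100 μM (α7, α9, α9α10) or 3 mM (α10), pulsed every 60 s. The ACh response was normalized to the response after a 5-min bath application of control saline.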

[6] = target: T1, Neuronal acetylcholine receptor subunit alpha-7; assay: Antagonist activity at human alpha7 nAChR expressed in Xenopus laevis oocytes assessed as inhibition of Ach-induced response by measuring residual activity at 10 uM at -70 mV holding potential measured after 5 mins by two electrode voltage-clamp electrophysiology method relative to control; format: cell-based; conditions: Oocyte; method in brief: as §4
[7] = target: T2, Neuronal acetylcholine receptor; alpha9/alpha10 (Homo sapiens); assay: as §2, with “alpha9alpha10” for “alpha7”, “3” for “0.5”, “2%)” for “0.2%)”; format: cell-based; conditions: Oocyte; method in brief: as §3
[8] = target: T1, Neuronal acetylcholine receptor subunit alpha-7; assay: as §2, with “30” for “0.5”, “9%)” for “0.2%)”; format: cell-based; conditions: Oocyte; method in brief: as §3
[9] = target: T3, Neuronal acetylcholine receptor subunit alpha-9 (Homo sapiens, UniProt Q9UGM1); assay: Antagonist activity at human alpha9 nAChR expressed in Xenopus laevis oocytes assessed as inhibition of Ach-induced response by measuring residual activity at 10 uM at -70 mV holding potential measured after 5 mins by two electrode voltage-clamp electrophysiology method relative to control; format: cell-based; conditions: Oocyte; method in brief: as §4
Homo sapiens [10] = species: Homo sapiens; assay: (§5) Selectivity index, ratio of IC50 for antagonist activity at human alpha9 nAChR expressed in Xenopus laevis oocytes assessed as inhibition of Ach-induced response to IC50 for antagonist activity at human alpha3beta2 nAChR expressed in Xenopus laevis oocytes assessed as inhibition of Ach-induced response; format: cell-based
Homo sapiens [11] = species: Homo sapiens; assay: as §5, with “alpha9alpha10” for “alpha9”; format: cell-based
Homo sapiens [12] = species: Homo sapiens; assay: as §5, with “alpha10” for “alpha9”; format: cell-based
[13] = target: Neuronal acetylcholine receptor; alpha3/beta2 (Homo sapiens, UniProt P17787+P32297); assay: Antagonist activity at human alpha3beta2 nAChR expressed in Xenopus laevis oocytes assessed as inhibition of Ach-induced response at -70 mV holding potential measured after 5 mins by two electrode voltage-clamp electrophysiology method; format: cell-based, Oocyte
Method in brief: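 Oocytes expressing human α3β2 nAChRs were clamped at −70 mV by TEVC 1–4 days after cRNA injection and gravity-perfused with HEPES-buffered saline, pH 7.4. ACh was pulsed every 60 s until responses were stable. Peptide was perfused up to 1 μM, or given as a 5-min static bath above 1 μM. Responses were normalized to control ACh responses.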

Homo sapiens [14] = species: Homo sapiens; assay: as §5, with “alpha7” for “alpha9”; format: cell-based
[15] = target: T3, Neuronal acetylcholine receptor subunit alpha-9; assay: Antagonist activity at human alpha9 nAChR expressed in Xenopus laevis oocytes assessed as inhibition of Ach-induced response at -70 mV holding potential measured after 5 mins by two electrode voltage-clamp electrophysiology method; format: cell-based, Oocyte
Method in brief: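 Human α9 or α9α10 cRNA in stage IV–V oocytes kept at 16 °C; α9-only oocytes incubated with 5 mM choline. TEVC at −70 mV, 1–4 days post-injection. 1 s pulses of 100 μM ACh every 60 s until responses were stable. Peptide perfused (≤1 μM) and responses normalized to the mean of three control responses. Above 1 μM, 5-min static bath normalized to a 5-min control-saline bath.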

[16] = target: T4, Neuronal acetylcholine receptor subunit alpha-10 (Homo sapiens, UniProt Q9GZZ6); assay: Antagonist activity at human alpha10 nAChR expressed in Xenopus laevis oocytes assessed as inhibition of Ach-induced response by measuring residual activity at 10 uM at -70 mV holding potential measured after 5 mins by two electrode voltage-clamp electrophysiology method relative to control; format: cell-based; conditions: Oocyte; method in brief: as §4
[17] = target: T4, Neuronal acetylcholine receptor subunit alpha-10; assay: Antagonist activity at human alpha10 nAChR expressed in Xenopus laevis oocytes assessed as inhibition of Ach-induced response at -70 mV holding potential measured after 5 mins by two electrode voltage-clamp electrophysiology method; format: cell-based, Oocyte; method in brief: as §1

T1 sequence (P36544 whole entry, the tested form may be a part): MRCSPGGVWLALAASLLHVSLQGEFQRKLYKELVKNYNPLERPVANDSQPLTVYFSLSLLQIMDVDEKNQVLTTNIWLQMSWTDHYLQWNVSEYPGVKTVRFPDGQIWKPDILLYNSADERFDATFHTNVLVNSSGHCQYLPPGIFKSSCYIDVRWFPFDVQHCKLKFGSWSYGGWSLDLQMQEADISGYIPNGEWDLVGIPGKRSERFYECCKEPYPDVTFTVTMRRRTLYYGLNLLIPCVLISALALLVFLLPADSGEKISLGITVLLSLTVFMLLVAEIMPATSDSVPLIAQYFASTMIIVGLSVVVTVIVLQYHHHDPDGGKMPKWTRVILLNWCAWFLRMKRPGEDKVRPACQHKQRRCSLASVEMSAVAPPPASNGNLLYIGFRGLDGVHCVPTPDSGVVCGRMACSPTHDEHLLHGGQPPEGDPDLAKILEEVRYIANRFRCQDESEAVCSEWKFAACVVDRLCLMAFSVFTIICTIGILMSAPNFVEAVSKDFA
Chain of Neuronal acetylcholine receptor; alpha9/alpha10 (Q9UGM1 whole entry): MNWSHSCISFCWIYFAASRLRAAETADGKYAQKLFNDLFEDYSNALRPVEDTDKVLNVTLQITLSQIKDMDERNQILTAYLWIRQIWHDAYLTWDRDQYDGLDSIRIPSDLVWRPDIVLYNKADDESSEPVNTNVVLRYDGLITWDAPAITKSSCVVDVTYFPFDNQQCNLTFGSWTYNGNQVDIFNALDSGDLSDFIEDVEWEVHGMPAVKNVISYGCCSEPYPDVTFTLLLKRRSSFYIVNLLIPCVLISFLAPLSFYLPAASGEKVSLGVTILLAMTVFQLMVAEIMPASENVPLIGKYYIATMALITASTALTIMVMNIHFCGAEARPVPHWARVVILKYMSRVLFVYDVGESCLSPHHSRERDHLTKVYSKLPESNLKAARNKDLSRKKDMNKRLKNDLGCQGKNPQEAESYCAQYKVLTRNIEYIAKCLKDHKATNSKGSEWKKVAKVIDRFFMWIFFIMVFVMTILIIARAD
Chain of Neuronal acetylcholine receptor; alpha9/alpha10 (Q9GZZ6 whole entry): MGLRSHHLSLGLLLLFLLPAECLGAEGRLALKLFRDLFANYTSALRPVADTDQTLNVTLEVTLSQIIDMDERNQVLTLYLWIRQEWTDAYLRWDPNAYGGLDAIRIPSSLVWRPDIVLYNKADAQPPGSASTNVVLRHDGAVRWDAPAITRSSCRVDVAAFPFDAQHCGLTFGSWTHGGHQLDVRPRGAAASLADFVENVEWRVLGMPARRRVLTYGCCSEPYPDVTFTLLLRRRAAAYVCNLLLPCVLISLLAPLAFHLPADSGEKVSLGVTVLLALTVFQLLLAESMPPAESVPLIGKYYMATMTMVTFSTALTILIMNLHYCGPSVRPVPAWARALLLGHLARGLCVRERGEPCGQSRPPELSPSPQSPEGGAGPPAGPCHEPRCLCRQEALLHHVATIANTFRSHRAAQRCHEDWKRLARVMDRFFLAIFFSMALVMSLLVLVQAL
T4 sequence (Q9GZZ6 whole entry): as above
T3 sequence (Q9UGM1 whole entry): as the sequence (Q9UGM1 whole entry) above
Chain of Neuronal acetylcholine receptor; alpha3/beta2 (P17787 whole entry, the tested form may be a part): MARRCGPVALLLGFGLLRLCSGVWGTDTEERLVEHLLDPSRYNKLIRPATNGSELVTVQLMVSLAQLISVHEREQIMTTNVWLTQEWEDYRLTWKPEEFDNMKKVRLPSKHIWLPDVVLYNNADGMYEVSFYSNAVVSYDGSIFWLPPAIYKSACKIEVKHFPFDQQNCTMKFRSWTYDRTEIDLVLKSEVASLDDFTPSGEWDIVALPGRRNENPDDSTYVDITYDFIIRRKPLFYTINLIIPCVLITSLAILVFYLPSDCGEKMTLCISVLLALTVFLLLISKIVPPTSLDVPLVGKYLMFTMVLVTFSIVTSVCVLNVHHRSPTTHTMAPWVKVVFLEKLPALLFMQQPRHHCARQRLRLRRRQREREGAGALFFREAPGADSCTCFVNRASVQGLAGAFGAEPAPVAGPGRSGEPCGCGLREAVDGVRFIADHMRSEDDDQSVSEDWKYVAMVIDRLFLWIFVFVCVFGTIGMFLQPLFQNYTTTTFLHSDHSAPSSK
Chain of Neuronal acetylcholine receptor; alpha3/beta2 (P32297 whole entry, the tested form may be a part): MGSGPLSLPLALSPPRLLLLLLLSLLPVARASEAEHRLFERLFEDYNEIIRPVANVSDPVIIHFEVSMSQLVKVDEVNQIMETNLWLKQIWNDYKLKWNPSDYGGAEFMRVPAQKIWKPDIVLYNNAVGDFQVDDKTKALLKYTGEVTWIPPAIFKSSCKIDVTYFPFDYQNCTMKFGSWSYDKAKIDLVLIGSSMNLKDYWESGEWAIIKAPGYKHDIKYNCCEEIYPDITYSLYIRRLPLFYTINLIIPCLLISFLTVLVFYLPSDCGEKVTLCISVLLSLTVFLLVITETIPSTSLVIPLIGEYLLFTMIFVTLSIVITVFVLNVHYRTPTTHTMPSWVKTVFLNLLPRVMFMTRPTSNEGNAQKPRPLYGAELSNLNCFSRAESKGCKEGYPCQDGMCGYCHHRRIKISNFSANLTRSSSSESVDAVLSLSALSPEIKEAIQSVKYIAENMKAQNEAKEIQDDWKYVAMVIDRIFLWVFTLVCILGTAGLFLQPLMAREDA

`C[C@H](NC(=O)[C@H](CCCNC(=N)N)NC(=O)[C@H](CO)NC(=O)[C@@H]1CCCN1C(=O)[C@H](CO)NC(=O)[C@H](CS)NC(=O)[C@H](C)NC(=O)[C@@H]1CCCN1C(=O)[C@H](Cc1c[nH]cn1)NC(=O)[C@H](CO)NC(=O)[C@H](CS)NC(=O)[C@H](CS)NC(=O)CN)C(=O)N[C@@H](CO)C(=O)N[C@@H](CO)C(=O)N[C@@H](CS)C(=O)O` (H-GCCSHPACSPSRASSC-OH) was tested, and the IC50 [1] was greater than 10000 nM.

Work on `C[C@H](NC(=O)[C@H](CCCNC(=N)N)NC(=O)[C@H](CCCNC(=N)N)NC(=O)[C@H](CCCNC(=N)N)NC(=O)[C@H](CO)NC(=O)[C@H](CS)NC(=O)[C@H](C)NC(=O)[C@@H]1CCCN1C(=O)[C@H](Cc1c[nH]cn1)NC(=O)[C@H](CO)NC(=O)[C@H](CS)NC(=O)[C@H](CS)NC(=O)CN)C(=O)N[C@@H](CCCNC(=N)N)C(=O)N[C@@H](CO)C(=O)N[C@@H](CS)C(=O)O` (H-GCCSHPACSRRRARSC-OH) yielded an Activity [2] of 99%, an IC50 [3] of 98.1 nM and an IC50 [1] of 177 nM. The Activity [4] was 21%, the Activity ([5]; filed as antagonist) was 1% and the Activity ([6]; filed as antagonist) was 1.4%.

For `C[C@H](NC(=O)[C@H](CCCNC(=N)N)NC(=O)[C@H](CCCNC(=N)N)NC(=O)[C@@H]1CCCN1C(=O)[C@H](CO)NC(=O)[C@H](CS)NC(=O)[C@H](C)NC(=O)[C@@H]1CCCN1C(=O)[C@H](Cc1c[nH]cn1)NC(=O)[C@H](CO)NC(=O)[C@H](CS)NC(=O)[C@H](CS)NC(=O)CN)C(=O)N[C@@H](CCCNC(=N)N)C(=O)N[C@@H](CO)C(=O)N[C@@H](CS)C(=O)O` (H-GCCSHPACSPRRARSC-OH), the Activity [7] was 99%, the IC50 [3] was 1120 nM and the IC50 [1] was 2120 nM. The Activity [8] was 97%, the Activity ([5]; filed as antagonist) was 10% and the Activity ([6]; filed as antagonist) was 16%.

With `C[C@H](NC(=O)[C@H](CCCNC(=N)N)NC(=O)[C@H](CO)NC(=O)[C@H](CCCNC(=N)N)NC(=O)[C@H](CO)NC(=O)[C@H](CS)NC(=O)[C@H](C)NC(=O)[C@@H]1CCCN1C(=O)[C@H](Cc1c[nH]cn1)NC(=O)[C@H](CO)NC(=O)[C@H](CS)NC(=O)[C@H](CS)NC(=O)CN)C(=O)N[C@@H](CO)C(=O)N[C@@H](CO)C(=O)N[C@@H](CS)C(=O)O` (H-GCCSHPACSRSRASSC-OH) the IC50 [3] was greater than 10000 nM and the IC50 [1] was 5400 nM.

`C[C@H](NC(=O)[C@H](CCCNC(=N)N)NC(=O)[C@H](CCCNC(=N)N)NC(=O)[C@H](Cc1c[nH]cn1)NC(=O)[C@H](CO)NC(=O)[C@H](CS)NC(=O)[C@H](C)NC(=O)[C@@H]1CCCN1C(=O)[C@H](Cc1c[nH]cn1)NC(=O)[C@H](CO)NC(=O)[C@H](CS)NC(=O)[C@H](CS)NC(=O)CN)C(=O)N[C@@H](CCCNC(=N)N)C(=O)N[C@@H](CO)C(=O)N[C@@H](CS)C(=O)O` (H-GCCSHPACSHRRARSC-OH) gave an IC50 [3] of 1290 nM, an IC50 [1] of 10100 nM and an Activity ([5]; filed as antagonist) of 6%. It also gave an Activity ([6]; filed as antagonist) of 46%.

With `CC[C@H](C)[C@H](NC(=O)[C@H](CCC(=O)O)NC(=O)[C@@H]1CCCN1C(=O)[C@H](Cc1c[nH]cn1)NC(=O)[C@H](CC(=O)O)NC(=O)[C@@H](NC(=O)[C@H](CC(N)=O)NC(=O)[C@H](CS)NC(=O)[C@H](C)NC(=O)[C@@H]1CCCN1C(=O)[C@H](Cc1c[nH]cn1)NC(=O)[C@H](CO)NC(=O)[C@H](CS)NC(=O)[C@H](CS)NC(=O)CN)C(C)C)C(=O)N[C@@H](CS)C(=O)O` the Activity [9] was 91%, the Ratio IC50 (Homo sapiens [10]) was greater than 400 and the Ratio IC50 (Homo sapiens [11]) was greater than 400. For the same molecule, the Ratio IC50 (Homo sapiens [12]) was greater than 400, the IC50 [13] was 25.4 nM and the IC50 [3] was greater than 10000 nM. It also gave an IC50 [1] greater than 10000 nM, a Ratio IC50 (Homo sapiens [14]) greater than 400 and an IC50 [15] greater than 10000 nM. It also gave an Activity [5] of 103%, an Activity [16] of 74% and an IC50 [17] greater than 10000 nM. It also gave an Activity [6] of 81%.

For `C[C@H](NC(=O)[C@H](CCCNC(=N)N)NC(=O)[C@H](CCCNC(=N)N)NC(=O)[C@H](Cc1c[nH]cn1)NC(=O)[C@H](CO)NC(=O)[C@H](CCCCN)NC(=O)[C@H](CS)NC(=O)[C@H](C)NC(=O)[C@@H]1CCCN1C(=O)[C@H](Cc1c[nH]cn1)NC(=O)[C@H](CO)NC(=O)[C@H](CS)NC(=O)[C@H](CS)NC(=O)CN)C(=O)N[C@@H](CCCNC(=N)N)C(=O)N[C@@H](CS)C(=O)O` (H-GCCSHPACKSHRRARC-OH), the IC50 [3] was 133 nM, the IC50 [1] was 1890 nM and the Activity ([5]; filed as antagonist) was 0.7%. The Activity ([6]; filed as antagonist) was 13%.
